From ChEMBL document CHEMBL1139884, “Structure-based design, synthesis, and A-site rRNA cocrystal complexes of functionally novel aminoglycoside antibiotics: C2" ether analogues of paromomycin” (2007)
Values after ≈ are worked out from the molar mass of the structure shown.

What was measured:
Staphylococcus aureus = experiment: Antimicrobial activity against Staphylococcus aureus ATCC 13709 after 20 to 24 hrs; format: functional
Outline: (§1)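 Broth microdilution in duplicate; compound in 2.5% DMSO in water, overnight culture added to a final inoculum of about 10^2-10^3 CFU/well. Growth read as A595 after 20-24 h at 37°C, relative to a no-compound well. MIC reported as a range: complete inhibition at the higher concentration, viable cells at the lower. Ampicillin and tetracycline are the positive controls.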

Escherichia coli = experiment: Antimicrobial activity against Escherichia coli ATCC 25922 after 20 to 24 hrs; format: functional; outline: as §1

NC[C@@H]1O[C@H](O[C@H]2[C@@H](OCCCCCc3ccccc3)[C@H](O[C@@H]3[C@@H](O)[C@H](N)C[C@H](N)[C@H]3O[C@H]3O[C@H](CO)[C@@H](O)[C@H](O)[C@H]3N)O[C@@H]2CO)[C@H](N)[C@@H](O)[C@@H]1O
MIC (Staphylococcus aureus): 3 mg/L (≈ 3.94 µM)
MIC (Escherichia coli): 10 mg/L (≈ 13.1 µM)

NC[C@@H]1O[C@H](O[C@H]2[C@@H](OCCNCCc3cccnc3)[C@H](O[C@@H]3[C@@H](O)[C@H](N)C[C@H](N)[C@H]3O[C@H]3O[C@H](CO)[C@@H](O)[C@H](O)[C@H]3N)O[C@@H]2CO)[C@H](N)[C@@H](O)[C@@H]1O
MIC (Staphylococcus aureus): < 1.5 mg/L
MIC (Escherichia coli): 12 mg/L (≈ 15.7 µM)

CC(=O)N(CCO[C@H]1[C@H](O[C@@H]2[C@@H](O)[C@H](N)C[C@H](N)[C@H]2O[C@H]2O[C@H](CO)[C@@H](O)[C@H](O)[C@H]2N)O[C@H](CO)[C@H]1O[C@H]1O[C@@H](CN)[C@@H](O)[C@H](O)[C@H]1N)CCc1ccccc1
MIC (Staphylococcus aureus): 1 mg/L (≈ 1.24 µM)
MIC (Escherichia coli): 10 mg/L (≈ 12.4 µM)

NC[C@@H]1O[C@H](O[C@H]2[C@@H](OCCNCCCCc3ccccc3)[C@H](O[C@@H]3[C@@H](O)[C@H](N)C[C@H](N)[C@H]3O[C@H]3O[C@H](CO)[C@@H](O)[C@H](O)[C@H]3N)O[C@@H]2CO)[C@H](N)[C@@H](O)[C@@H]1O
MIC (Staphylococcus aureus): 3 mg/L (≈ 3.79 µM)
MIC (Escherichia coli): 10 mg/L (≈ 12.6 µM)

NC[C@@H]1O[C@H](O[C@H]2[C@@H](O)[C@H](O[C@@H]3[C@@H](O)[C@H](N)C[C@H](N)[C@H]3O[C@H]3O[C@H](CO)[C@@H](O)[C@H](O)[C@H]3N)O[C@@H]2CO)[C@H](N)[C@@H](O)[C@@H]1O [PAROMOMYCIN]
MIC (Staphylococcus aureus): 1 mg/L (≈ 1.62 µM)
MIC (Escherichia coli): 3 mg/L (≈ 4.87 µM)

NC[C@@H]1O[C@H](O[C@H]2[C@@H](OCCNCc3ccc(N)nc3)[C@H](O[C@@H]3[C@@H](O)[C@H](N)C[C@H](N)[C@H]3O[C@H]3O[C@H](CO)[C@@H](O)[C@H](O)[C@H]3N)O[C@@H]2CO)[C@H](N)[C@@H](O)[C@@H]1O
MIC (Staphylococcus aureus): 0.3 mg/L (≈ 0.392 µM)
MIC (Escherichia coli): 3 mg/L (≈ 3.92 µM)

NC[C@@H]1O[C@H](O[C@H]2[C@@H](OCCNCC3CCCNC3)[C@H](O[C@@H]3[C@@H](O)[C@H](N)C[C@H](N)[C@H]3O[C@H]3O[C@H](CO)[C@@H](O)[C@H](O)[C@H]3N)O[C@@H]2CO)[C@H](N)[C@@H](O)[C@@H]1O (stereo not given in full)
MIC (Staphylococcus aureus): 3 mg/L (≈ 3.97 µM)
MIC (Escherichia coli): 1.5 mg/L (≈ 1.98 µM)

NC[C@@H]1O[C@H](O[C@H]2[C@@H](OCCNc3ccccn3)[C@H](O[C@@H]3[C@@H](O)[C@H](N)C[C@H](N)[C@H]3O[C@H]3O[C@H](CO)[C@@H](O)[C@H](O)[C@H]3N)O[C@@H]2CO)[C@H](N)[C@@H](O)[C@@H]1O
MIC (Staphylococcus aureus): 2 mg/L (≈ 2.72 µM)
MIC (Escherichia coli): 12 mg/L (≈ 16.3 µM)

NC[C@@H]1O[C@H](O[C@H]2[C@@H](OCCNC3CCCCC3)[C@H](O[C@@H]3[C@@H](O)[C@H](N)C[C@H](N)[C@H]3O[C@H]3O[C@H](CO)[C@@H](O)[C@H](O)[C@H]3N)O[C@@H]2CO)[C@H](N)[C@@H](O)[C@@H]1O
MIC (Staphylococcus aureus): 3 mg/L (≈ 4.05 µM)
MIC (Escherichia coli): 3 mg/L (≈ 4.05 µM)

N[C@H]1[C@@H](O[C@H]2[C@H](O[C@@H]3O[C@H](CO)[C@@H](O)[C@H]3OCCNCCc3ccccc3)[C@@H](O)[C@H](N)C[C@@H]2N)O[C@H](CO)[C@@H](O)[C@@H]1O
MIC (Staphylococcus aureus): 12 mg/L (≈ 19.9 µM)
MIC (Escherichia coli): > 100 mg/L

COc1cc(CCNCCO[C@H]2[C@H](O[C@@H]3[C@@H](O)[C@H](N)C[C@H](N)[C@H]3O[C@H]3O[C@H](CO)[C@@H](O)[C@H](O)[C@H]3N)O[C@H](CO)[C@H]2O[C@H]2O[C@@H](CN)[C@@H](O)[C@H](O)[C@H]2N)cc(OC)c1
MIC (Staphylococcus aureus): 5 mg/L (≈ 6.08 µM)
MIC (Escherichia coli): 10 mg/L (≈ 12.2 µM)

NC[C@@H]1O[C@H](O[C@H]2[C@@H](OCCNCCc3ccc(-c4ccccc4)cc3)[C@H](O[C@@H]3[C@@H](O)[C@H](N)C[C@H](N)[C@H]3O[C@H]3O[C@H](CO)[C@@H](O)[C@H](O)[C@H]3N)O[C@@H]2CO)[C@H](N)[C@@H](O)[C@@H]1O
MIC (Staphylococcus aureus): 5 mg/L (≈ 5.96 µM)
MIC (Escherichia coli): 20 mg/L (≈ 23.8 µM)

NC[C@@H]1O[C@H](O[C@H]2[C@@H](OCCNc3cccnc3)[C@H](O[C@@H]3[C@@H](O)[C@H](N)C[C@H](N)[C@H]3O[C@H]3O[C@H](CO)[C@@H](O)[C@H](O)[C@H]3N)O[C@@H]2CO)[C@H](N)[C@@H](O)[C@@H]1O
MIC (Staphylococcus aureus): < 1.5 mg/L
MIC (Escherichia coli): 12 mg/L (≈ 16.3 µM)

NC[C@@H]1O[C@H](O[C@H]2[C@@H](OCCNCCc3ccc(C(F)(F)F)cc3)[C@H](O[C@@H]3[C@@H](O)[C@H](N)C[C@H](N)[C@H]3O[C@H]3O[C@H](CO)[C@@H](O)[C@H](O)[C@H]3N)O[C@@H]2CO)[C@H](N)[C@@H](O)[C@@H]1O
MIC (Staphylococcus aureus): 0.6 mg/L (≈ 0.722 µM)
MIC (Escherichia coli): 5 mg/L (≈ 6.02 µM)

NC[C@@H]1O[C@H](O[C@H]2[C@@H](OCCNCc3nc4ccccc4[nH]3)[C@H](O[C@@H]3[C@@H](O)[C@H](N)C[C@H](N)[C@H]3O[C@H]3O[C@H](CO)[C@@H](O)[C@H](O)[C@H]3N)O[C@@H]2CO)[C@H](N)[C@@H](O)[C@@H]1O
MIC (Staphylococcus aureus): > 100 mg/L
MIC (Escherichia coli): > 100 mg/L

NC[C@@H]1O[C@H](O[C@H]2[C@@H](OCCNCCc3ccc4ccccc4c3)[C@H](O[C@@H]3[C@@H](O)[C@H](N)C[C@H](N)[C@H]3O[C@H]3O[C@H](CO)[C@@H](O)[C@H](O)[C@H]3N)O[C@@H]2CO)[C@H](N)[C@@H](O)[C@@H]1O
MIC (Staphylococcus aureus): 1 mg/L (≈ 1.23 µM)
MIC (Escherichia coli): 10 mg/L (≈ 12.3 µM)

NC[C@@H]1O[C@H](O[C@H]2[C@@H](OCC(O)c3ccccc3)[C@H](O[C@@H]3[C@@H](O)[C@H](N)C[C@H](N)[C@H]3O[C@H]3O[C@H](CO)[C@@H](O)[C@H](O)[C@H]3N)O[C@@H]2CO)[C@H](N)[C@@H](O)[C@@H]1O (stereo not given in full)
MIC (Staphylococcus aureus): 3 mg/L (≈ 4.08 µM)
MIC (Escherichia coli): 25 mg/L (≈ 34 µM)

NC[C@@H]1O[C@H](O[C@H]2[C@@H](OCCNC3CCNCC3)[C@H](O[C@H]3C(O[C@H]4O[C@H](CO)[C@@H](O)[C@H](O)[C@H]4N)[C@@H](N)C[C@@H](N)[C@@H]3O)O[C@@H]2CO)[C@H](N)[C@@H](O)[C@@H]1O (stereo not given in full)
MIC (Staphylococcus aureus): 2 mg/L (≈ 2.7 µM)
MIC (Escherichia coli): 25 mg/L (≈ 33.7 µM)

N[C@H]1[C@@H](O[C@H]2[C@H](O[C@@H]3O[C@H](CO)[C@@H](O)[C@H]3O)[C@@H](O)[C@H](N)C[C@@H]2N)O[C@H](CO)[C@@H](O)[C@@H]1O
MIC (Staphylococcus aureus): > 100 mg/L
MIC (Escherichia coli): > 100 mg/L

NC[C@@H]1O[C@H](O[C@H]2[C@@H](OCCNc3cccc(O)c3)[C@H](O[C@@H]3[C@@H](O)[C@H](N)C[C@H](N)[C@H]3O[C@H]3O[C@H](CO)[C@@H](O)[C@H](O)[C@H]3N)O[C@@H]2CO)[C@H](N)[C@@H](O)[C@@H]1O
MIC (Staphylococcus aureus): 2 mg/L (≈ 2.66 µM)
MIC (Escherichia coli): 12 mg/L (≈ 16 µM)

NC[C@@H]1O[C@H](O[C@H]2[C@@H](OCCNc3ccccc3)[C@H](O[C@@H]3[C@@H](O)[C@H](N)C[C@H](N)[C@H]3O[C@H]3O[C@H](CO)[C@@H](O)[C@H](O)[C@H]3N)O[C@@H]2CO)[C@H](N)[C@@H](O)[C@@H]1O
MIC (Staphylococcus aureus): 6 mg/L (≈ 8.17 µM)
MIC (Escherichia coli): 50 mg/L (≈ 68 µM)

CCCCCCCCN(CCCCCCCC)CCO[C@H]1[C@H](O[C@H]2C(O[C@H]3O[C@H](CO)[C@@H](O)[C@H](O)[C@H]3N)[C@@H](N)C[C@@H](N)[C@@H]2O)O[C@H](CO)[C@H]1O[C@H]1O[C@@H](CN)[C@@H](O)[C@H](O)[C@H]1N (stereo not given in full)
MIC (Staphylococcus aureus): 1.2 mg/L (≈ 1.36 µM)
MIC (Escherichia coli): 5 mg/L (≈ 5.66 µM)

NC[C@@H]1O[C@H](O[C@H]2[C@@H](OCCNC3CCCc4ccccc43)[C@H](O[C@@H]3[C@@H](O)[C@H](N)C[C@H](N)[C@H]3O[C@H]3O[C@H](CO)[C@@H](O)[C@H](O)[C@H]3N)O[C@@H]2CO)[C@H](N)[C@@H](O)[C@@H]1O (stereo not given in full)
MIC (Staphylococcus aureus): 1.25 mg/L (≈ 1.58 µM)
MIC (Escherichia coli): > 10 mg/L

NC[C@@H]1O[C@H](O[C@H]2[C@@H](OCCNCc3ccccc3)[C@H](O[C@@H]3[C@@H](O)[C@H](N)C[C@H](N)[C@H]3O[C@H]3O[C@H](CO)[C@@H](O)[C@H](O)[C@H]3N)O[C@@H]2CO)[C@H](N)[C@@H](O)[C@@H]1O
MIC (Staphylococcus aureus): 3 mg/L (≈ 4.01 µM)
MIC (Escherichia coli): 3 mg/L (≈ 4.01 µM)

NCCCNCCO[C@H]1[C@H](O[C@@H]2[C@@H](O)[C@H](N)C[C@H](N)[C@H]2O[C@H]2O[C@H](CO)[C@@H](O)[C@H](O)[C@H]2N)O[C@H](CO)[C@H]1O
MIC (Staphylococcus aureus): 6 mg/L (≈ 10.8 µM)
MIC (Escherichia coli): 6 mg/L (≈ 10.8 µM)
